Myeloid diff MLP = myeloid differentiation induction | ER-HoxA9 myeloid progenitors, lysozyme-GFP differentiation, flow cytometry | calls only at 10 µM | AID 624256 | hit rate 1% among 360,000;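 active means normalized GFP-positive differentiation at or above the plate's own cutoff, the solvent-only control mean plus 3 SD; inconclusive means no clear call, values can overlap the other calls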;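 further: cells exposed to compound for four days before flow analysis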
GRK2 aptamer HTS = blocks RNA aptamer binding to human GRK2 | hit rate 0.59% among 330,000 | inhibition of aptamer binding, % at 10 µM | AID 488847 | bead flow cytometry, FAM-aptamer displacement from GRK2;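 active means inhibition of aptamer binding above 40%, roughly 3 SD of noise, on plates passing a quality check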;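 further: median bead fluorescence of bound FAM aptamer so fluorescent compounds give negative values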
SKN-1 block = blocks SKN-1 activity in C. elegans; hit rate 0.49% among 360,000; C. elegans VP596 Pgst-4::GFP/RFP ratio, acrylamide-induced, 24 h; inhibition, % at 21.8 µM;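 active means interference check ratio from 0.5 to 1.5 plus GFP to RFP signal ratio inhibition reaching or exceeding a fixed threshold, cut at about 30% in these data, passing the limit was not always enough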
Rce1 inhib = inhibitors of yeast Ras-converting enzyme; yeast membranes, quenched prenylated peptide cleavage fluorescence; calls only; hit rate 0.27% among 290,000; AID 2563;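 active means fall in fluorescence gain of 50% or more versus controls, with final raw signal at or below 3038400; inconclusive means same 50% fall but final raw signal above 3038400; inactive means fall in fluorescence gain under 50%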
Target sequence (Q03530 whole entry, looked up): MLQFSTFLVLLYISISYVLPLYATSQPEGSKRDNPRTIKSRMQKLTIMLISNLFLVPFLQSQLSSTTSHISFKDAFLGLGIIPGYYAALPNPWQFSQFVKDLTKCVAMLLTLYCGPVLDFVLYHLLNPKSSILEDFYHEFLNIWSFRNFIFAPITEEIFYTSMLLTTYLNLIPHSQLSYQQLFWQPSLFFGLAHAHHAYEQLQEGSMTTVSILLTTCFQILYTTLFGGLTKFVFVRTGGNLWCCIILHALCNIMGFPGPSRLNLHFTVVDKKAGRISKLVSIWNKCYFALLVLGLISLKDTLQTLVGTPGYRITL
T cell HTS = T cell immune modulators affecting CD8 T cell-vesicle binding. 2C CD8+ T cell-vesicle binding, flow cytometry; active compounds read low. response (vesicle binding), % at 7 µM. hit rate 0.068% among 330,000. AID 2052;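 active means response, share of CD8 T cells binding vesicles, and their 90th percentile fluorescence all below set limits, cut at about 80% in these data, passing the limit was not always enough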;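 further: values below 100% mean blocked vesicle binding to the CD8+ T cells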
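Material: 2C TCR transgenic mouse naive CD8+ T cells, MACS-purified. Also added: QL9-charged Drosophila Ld/ICAM-1/B7-1 vesicles. Timing: binding 1.5 h at 37 °C. Measured by: high-throughput flow cytometry with anti-B7-1 and anti-CD8 staining. Read-out: percent CD8+ FL2 mean versus row control. Controls: Unloaded micro-vesicles (low), QL9 vesicles with 0.7% DMSO (high).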
Rin1 Abl inh = blocks binding of human Rin1 to Abl; P00519+Q13671; TR-FRET Rin1/Abl binding, biochemical; inhibition, % at 7.35 µM; hit rate 0.4% among 360,000; in the data active means inhibition above about 5%, passing the limit was not always enough
Myeloid diff = promotes myeloid progenitor differentiation. calls only. shares compounds with Myeloid diff MLP. ER-HoxA9 myeloid progenitors, GFP/Mac1 double-positive flow. hit rate 2% among 2,300;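 active means share of green or green-and-red cells above 9 and 9% in run 1 or 4 and 3% in run 2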
GFP autofluor = compound fluorescence in myeloid differentiation counter-screen | AID 651707 | shares compounds with Myeloid diff MLP | fluorescence response, % (test concentration not listed) | ER-HoxA9 myeloid progenitors, no estrogen, GFP autofluorescence flow cytometry; vehicle wells 0%, positive control 100% | hit rate 7.4% among 2,300;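 active means over 5% cells positive for green fluorescent reporter, or over 2% positive for both it and APC stain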
Large screens that a line does not name were inactive (follow-up assays come after a bar, where shown). Only some compounds are listed: those with a hit (about 2.6% of all), similar ones and a draw of the others.

CCN(CC)CCCN=Cc1c(O)n(-c2cccc(C)c2C)c(=O)[nH]c1=O	Myeloid diff MLP active | Myeloid diff inactive | GFP autofluor inactive
Cc1nn(Cc2ccccc2)c(Cl)c1C(=O)OC(C)C(=O)Nc1ccc(F)cc1Cl (stereo not given)	none | Myeloid diff inactive | GFP autofluor inactive
CCc1cc2c(cc1-c1csc(C/C(N)=N/O)n1)C(C)(C)CCC2(C)C	Myeloid diff MLP active (no result: GRK2 aptamer HTS, Rce1 inhib, T cell HTS) | Myeloid diff inactive | GFP autofluor inactive
Cc1ccc(C(=O)N/C(=C\Cl)P(=O)(c2ccccc2)c2ccccc2)cc1	none
Cc1cc(C)cc(N2C(=O)NC(=O)/C(=C\C=C\c3ccco3)C2=O)c1	none
CCc1ccc(NC(=O)C(C)OC(=O)c2c(C)nn(Cc3ccccc3)c2Cl)cc1 (stereo not given)	none
O=C1NC2C(O)C(O)C(O)C(O)C2c2cc3c(c(O)c21)OCO3 (stereo not given)	Myeloid diff MLP inconclusive (no result: GRK2 aptamer HTS, Rce1 inhib, T cell HTS)
CCOC(=O)C1=C(C)c2ccccc2OC1(C(=O)OCC)c1ccccc1 (stereo not given)	none (no result: Rce1 inhib, T cell HTS) | Myeloid diff inactive | GFP autofluor inactive
O=[N+]([O-])c1ccc(N2CCCCCC2)c2nonc12	none (no result: T cell HTS)
Cc1ccc(S(=O)(=O)N2Cc3cc(N4CCOCC4)ccc3-n3nncc3C2)cc1	none (no result: GRK2 aptamer HTS, Rce1 inhib, T cell HTS)
COc1ccc(C2C(C(=O)N3CCC4(CC3)OCCO4)c3cc(OC)c(OC)cc3C(=O)N2C)cc1 (stereo not given)	none | Myeloid diff inactive | GFP autofluor inactive
COC(=O)C1=C(c2cc3ccccc3s2)C[C@@H]2CC[C@H]1N2C(=O)NCC1CC1	none | Myeloid diff inactive | GFP autofluor inactive
CN(c1ccc(O)cc1)c1ccc([N+](=O)[O-])c2nonc12	Myeloid diff MLP active (no result: GRK2 aptamer HTS, Rce1 inhib, T cell HTS) | Myeloid diff inactive | GFP autofluor inactive
COC(=O)C1=C(c2cc3ccccc3s2)C[C@@H]2CC[C@H]1N2C(=O)NC1CC1	none
O=C(CCc1ccccc1)N1Cc2cc(N3CCOCC3)ccc2-n2nncc2C1	none (no result: GRK2 aptamer HTS, Rce1 inhib, T cell HTS)
COC(=O)C1=C(c2ccc(C(C)=O)cc2)C[C@@H]2CC[C@H]1N2C(=O)N1CCC(O)CC1	none (no result: Rce1 inhib)
COc1ccc(-n2nnnc2C(c2ccnc3ccccc23)N2CCC(n3c(=O)[nH]c4ccccc43)CC2)cc1 (stereo not given)	none (no result: GRK2 aptamer HTS, Rce1 inhib, T cell HTS)
CCN(CC)C(=O)c1ccc(NC(=O)c2ccc(N3CCCC3=O)cc2)cc1	none (no result: Rce1 inhib)
CN1CCc2cc(O)cc3c2[C@H]1Cc1ccc(O)c(O)c1-3	none
Cc1cc(NC(=O)COC(=O)c2c(C)nn(Cc3ccccc3)c2Cl)no1	none | Myeloid diff active | GFP autofluor inactive
CCC(=NC(C)c1ccccc1)c1c(O)[nH]c(=O)[nH]c1=O (stereo not given)	Myeloid diff MLP active | Myeloid diff inactive | GFP autofluor inactive
C=C1C(=O)OC2CC3(C)OC3C3OC3C3=CC(OC3=O)C12 (stereo not given)	none (no result: GRK2 aptamer HTS, Rce1 inhib, T cell HTS)
COc1ccc(-n2c(=S)[nH]c3ccc(C)cc3c2=O)cc1	none (no result: GRK2 aptamer HTS, Rce1 inhib, T cell HTS)
CC(C)(O)C1C2OC(=O)C1C1(O)CC3OC34C(=O)OC2C14C (stereo not given)	Myeloid diff MLP inconclusive (no result: GRK2 aptamer HTS, Rce1 inhib, T cell HTS)
CCOC(=O)C1SC2(C(F)(F)F)CC1(O)c1c(C)cc(C)nc1O2 (stereo not given)	Myeloid diff MLP active | Myeloid diff inactive | GFP autofluor inactive
O=c1[nH]c(=S)n(C2CC2)c(O)c1/C=N/Nc1ccccc1	none
NC(=O)c1ccc(N)nc1	none (no result: GRK2 aptamer HTS, Rce1 inhib, T cell HTS)
NC(Cc1ccc(O)cc1)C(=O)NN=Cc1ccc(N(CCCl)CCCl)cc1 (stereo not given)	Myeloid diff MLP inconclusive (no result: GRK2 aptamer HTS, Rce1 inhib, T cell HTS)
CCOC(=O)c1c(C)n(COCCO)c2ccc(O)cc12	none | Myeloid diff inactive | GFP autofluor inactive
COC(=O)C1=C(c2ccc(OC(F)(F)F)cc2)C[C@@H]2CC[C@H]1N2C(=O)N1CCOCC1	none (no result: Rce1 inhib)
O=c1[nH]c(=S)[nH]c(O)c1N=Nc1ccc2c(c1)OCCO2	Myeloid diff MLP active | Myeloid diff inactive | GFP autofluor inactive
CCOC(=O)[C@]12Cc3ccc4ccccc4c3[C@H]1N(Cc1ccccc1)C(=O)c1ccccc12	none (no result: GRK2 aptamer HTS, Rce1 inhib, T cell HTS, Rin1 Abl inh)
CCOC(=O)c1c(C)n(Cc2ccc(F)cc2)c2ccc(O)cc12	none
S=C(NCCc1ccccc1)N1Cc2ccccc2-n2nncc2C1	none (no result: GRK2 aptamer HTS, Rce1 inhib, T cell HTS)
O=c1[nH]c(=S)[nH]c(O)c1N=Nc1ccc2c(c1)OCO2	none
CC1CCCC(C)N1/N=C/c1c[nH]c2ccc(Br)cc12 (stereo not given)	none | Myeloid diff inactive | GFP autofluor inactive
